Measurements of several laboratories.
Protocols differ between the studies behind these lines.
Target: NUAK family SNF1-like kinase 2 (NUAK2, Homo sapiens, UniProt Q9H093)
One construct used (Q9H093 1-628): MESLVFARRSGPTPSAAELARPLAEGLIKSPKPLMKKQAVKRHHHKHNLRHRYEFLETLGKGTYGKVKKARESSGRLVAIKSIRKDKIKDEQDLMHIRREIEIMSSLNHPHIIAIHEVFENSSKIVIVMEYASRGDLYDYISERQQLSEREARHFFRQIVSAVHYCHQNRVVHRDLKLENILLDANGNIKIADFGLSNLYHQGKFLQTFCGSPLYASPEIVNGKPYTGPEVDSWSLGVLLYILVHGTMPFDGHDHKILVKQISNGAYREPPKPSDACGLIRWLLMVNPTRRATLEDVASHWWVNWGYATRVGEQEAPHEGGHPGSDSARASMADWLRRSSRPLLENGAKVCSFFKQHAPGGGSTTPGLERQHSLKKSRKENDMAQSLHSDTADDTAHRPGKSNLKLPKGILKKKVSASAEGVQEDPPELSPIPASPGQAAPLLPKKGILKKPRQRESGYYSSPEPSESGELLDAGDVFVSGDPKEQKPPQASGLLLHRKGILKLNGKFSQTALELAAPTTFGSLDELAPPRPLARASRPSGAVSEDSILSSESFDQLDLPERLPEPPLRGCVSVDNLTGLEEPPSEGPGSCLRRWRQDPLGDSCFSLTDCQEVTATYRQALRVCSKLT

SMILES | effect on | action | technique | tested at | endpoint | value
C=CC(=O)N1CCC([C@@H]2CCNc3c(C(N)=O)c(-c4ccc(Oc5ccccc5)cc4)nn32)CC1 | enzyme activity | inhibitor |  | 1 µM | inhibition | 24%
COc1ccc2oc(-c3ccc4nc(N)oc4c3)c/c(=N\c3ccccc3NC(=O)CCN)c2c1 | binding |  |  | 1 µM | remaining binding | 93%
CCCCC(=O)Nc1ccc(-c2ccc3ncn(CCC)c(=O)c3c2)cn1 | binding |  | competition with immobilised ligand | 0.5 µM | remaining binding | 97%
CO[C@@H]1[C@H](N(C)C(=O)c2ccccc2)C[C@H]2O[C@]1(C)n1c3ccccc3c3c4c(c5c6ccccc6n2c5c31)C(=O)NC4 | enzyme activity | inhibitor |  | 1 µM | inhibition | 99%
CNS(=O)(=O)c1ccc(Nc2ncc(C(F)(F)F)c(N3CCC[C@](C)(O)C3)n2)c(C)c1 | binding |  | competition with immobilised ligand | 1 µM | remaining binding | 3.9%
CN1CCN(C(=O)c2ccc(NC(=O)Nc3ccc(N(C)c4ccnc(Nc5ccc(CS(C)(=O)=O)cc5)n4)cc3)cc2)CC1 | binding |  |  | 1 µM | remaining binding | 39%
C[C@]1(O)CCCN(c2nc(Nc3ccc(S(=O)(=O)N[C@H]4CC[C@H](CN5CCN(c6ccc(C7CCC(=O)NC7=O)cc6F)CC5)CC4)cc3Cl)ncc2C(F)(F)F)C1 (stereo partly drawn) | binding |  | competition with immobilised ligand | 1 µM | remaining binding | 49%
C[C@H]1CC[C@H](n2c3cnccc3c3cnc(Nc4ccc5c(n4)CCN(C(=O)CO)C5)nc32)CC1 | cell-free assay |  |  | 1 µM | remaining signal | 34%
CC(C)S(=O)(=O)c1ccc2nccc(Nc3ccc4sc(C5CCCC5)nc4c3)c2c1 | enzyme activity | inhibitor |  | 1 µM | activity vs control | 121%
C1=C/COCc2cc(ccc2OCCN2CCCC2)Nc2nccc(n2)-c2cccc(c2)COC/1 | cell-free assay |  |  | 0.1 µM | remaining signal | 13%
N#Cc1ccc(NC(=O)Nc2ccccc2)cc1 | cell-free assay |  | competition with immobilised ligand | 25 µM | remaining binding | 77%
Cc1cc(O)c(-c2ccc([C@@H](C)CN(C)C)cc2)c2c1[nH]c(=O)c1sccc12 | enzyme activity | inhibitor |  | 0.1 µM | inhibition | 3.81%
